Experimental data published in ChEMBL document CHEMBL1156597, “Structure-activity relationship of kahalalide F synthetic analogues” (J Med Chem, 2008).

Experiments:
PANC-1 = assay: Cytotoxicity against human PANC1 cells after 48 hrs by SRB assay; assay type: functional; settings: PANC-1, 48 h; for CC50: read-out: LC50 (the source's name)
Summary of the method: (§1)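 Cells grown in RPMI 1640 with 10% FBS and penicillin/streptomycin at 37 °C and 5% CO₂, trypsinized, then seeded at 5 × 10³/well. After 18 h drug-free attachment, samples in DMSO/EtOH/PBS (0.5:0.5:99) were added for 48 h continuous exposure. Cells were fixed with cold TCA (1 h, 4 °C) and stained with SRB (10 min). Tris-solubilized stain read at 490 nm. Triplicate wells, mean ± SD; GI₅₀ derived.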

K562 = assay: Cytotoxicity against human K562 cells after 48 hrs by SRB assay; assay type: functional; settings: K562, 48 h; for CC50: read-out: LC50 (the source's name); summary of the method: as §1
[1] = Cytotoxicity against human HeLa-APL cells after 48 hrs by SRB assay; assay type: functional; summary of the method: as §1
HT-29 = assay: Cytotoxicity against human HT29 cells after 48 hrs by SRB assay; assay type: functional, cell-based; settings: Homo sapiens, HT-29, 48 h; for CC50: read-out: LC50 (the source's name); summary of the method: as §1
LoVo [2] = assay: Cytotoxicity against human LoVo cells after 48 hrs by SRB assay; assay type: functional; settings: for CC50: read-out: LC50 (the source's name)
DU-145 = assay: Cytotoxicity against human DU145 cells after 48 hrs by SRB assay; assay type: functional, cell-based; settings: Homo sapiens, DU-145, 48 h; for CC50: read-out: LC50 (the source's name); summary of the method: as §1
LoVo [3] = assay: Cytotoxicity against human doxorubicin resistant LoVo cells after 48 hrs by SRB assay; assay type: functional; settings: for CC50: read-out: LC50 (the source's name); summary of the method: as §1
A549 = assay: Cytotoxicity against human A549 cells after 48 hrs by SRB assay; assay type: functional, cell-based; settings: Homo sapiens, A549, 48 h; summary of the method: as §1
[4] = Cytotoxicity against human IGROV-ET cells after 48 hrs by SRB assay; assay type: functional; settings: for CC50: read-out: LC50 (the source's name); summary of the method: as §1
SK-BR-3 = assay: Cytotoxicity against human SKBR3 cells after 48 hrs by SRB assay; assay type: functional; settings: SK-BR-3, 48 h; for CC50: read-out: LC50 (the source's name); for GI50: read-out: GI50; summary of the method: as §1
HeLa = assay: Cytotoxicity against human HeLa cells after 48 hrs by SRB assay; assay type: functional; settings: for CC50: read-out: LC50 (the source's name); summary of the method: as §1
SK-MEL-28 = assay: Cytotoxicity against human SK-MEL-28 cells after 48 hrs by SRB assay; assay type: functional, cell-based; settings: Homo sapiens, SK-MEL-28, 48 h; for CC50: read-out: LC50 (the source's name); summary of the method: as §1
[5] = Cytotoxicity against human IGROV cells after 48 hrs by SRB assay; assay type: functional; settings: for CC50: read-out: LC50 (the source's name); summary of the method: as §1
LNCaP = assay: Cytotoxicity against human LNcaP cells after 48 hrs by SRB assay; assay type: functional; settings: for CC50: read-out: LC50 (the source's name); summary of the method: as §1

SMILES | CC50 (PANC-1) [µM] | GI50 [1] [µM] | LC50 (concentration giving 50% net cell kill) [1] [µM] | CC50 (HT-29) [µM] | GI50 (LoVo [2]) [µM] | TGI (LoVo [2]) [µM] | CC50 (LoVo [2]) [µM] | GI50 (DU-145; read-out: GI50) [µM] | CC50 (DU-145) [µM] | GI50 (LoVo [3]) [µM] | TGI (LoVo [3]) [µM] | CC50 (LoVo [3]) [µM] | LC50 (A549) [µM] | GI50 (A549; read-out: GI50) [µM] | CC50 [4] [µM] | CC50 (SK-BR-3) [µM] | CC50 (HeLa) [µM] | GI50 (SK-MEL-28; read-out: GI50) [µM] | CC50 (SK-MEL-28) [µM] | CC50 [5] [µM] | further results
C/C=C1\NC(=O)[C@H](Cc2cccs2)NC(=O)[C@@H](C(C)C)NC(=O)[C@@H]([C@H](C)CC)NC(=O)[C@H](NC(=O)[C@H](NC(=O)[C@H](CCCN)NC(=O)[C@H]2CCCN2C(=O)[C@H](NC(=O)[C@@H](NC(=O)[C@@H](NC(=O)[C@H](NC(=O)CC[C@@H](C)CC)C(C)C)[C@@H](C)O)C(C)C)C(C)C)[C@H](C)CC)[C@H](C)OC(=O)[C@H](C(C)C)NC1=O | 2.01 | 1.77 | 1.13 | 0.657 | 0.751 | 1.19 | 1.93 | 1.38 | 1.07 | 0.39 | 0.391 | 0.393 | 1.21 | 1.76 | 0.505 | 0.11 | 1.07 | 1.58 | 1.29 | 0.676 | GI50 (K562): 4.92 µM; TGI (K562): 4.29 µM; CC50 (K562): 2.69 µM; TGI [1]: 1.42 µM; GI50 (HT-29): 1.29 µM; TGI (HT-29): 1.02 µM; TGI (DU-145): 1.21 µM; TGI (A549): 1.45 µM; GI50 [4]: 0.855 µM; GI50 ([4]; read-out: GI50): 1.71 µM; GI50 (HeLa): 1.59 µM; TGI (HeLa): 1.29 µM; TGI (SK-MEL-28): 1.43 µM
C/C=C1\NC(=O)[C@H](Cc2ccc(I)cc2)NC(=O)[C@@H](C(C)C)NC(=O)[C@@H]([C@H](C)CC)NC(=O)[C@H](NC(=O)[C@H](NC(=O)[C@H](CCCN)NC(=O)[C@H]2CCCN2C(=O)[C@H](NC(=O)[C@@H](NC(=O)[C@@H](NC(=O)[C@H](NC(=O)CC[C@@H](C)CC)C(C)C)[C@@H](C)O)C(C)C)C(C)C)[C@H](C)CC)[C@H](C)OC(=O)[C@H](C(C)C)NC1=O | 1.41 | 0.313 | 0.605 | 0.423 | 0.365 | 0.361 | 0.358 | 0.148 | 0.117 | 0.134 | 0.183 | 0.225 | 0.181 | 0.226 | 0.776 | 0.327 | 0.156 | 0.16 | 0.354 | 0.179 | GI50 (PANC-1): 1.2 µM; TGI (PANC-1): 1.3 µM; GI50 (LNCaP): 0.345 µM; TGI (LNCaP): 0.512 µM; CC50 (LNCaP): 0.686 µM; TGI [1]: 0.416 µM; GI50 (HT-29): 0.396 µM; TGI (HT-29): 0.407 µM; GI50 (DU-145): 0.131 µM; GI50 (A549): 0.203 µM; GI50 [4]: 0.955 µM; GI50 ([4]; read-out: GI50): 1.19 µM; TGI (SK-BR-3): 0.315 µM; GI50 (SK-BR-3): 0.305 µM; GI50 (SK-MEL-28): 0.202 µM; GI50 [5]: 0.394 µM; GI50 ([5]; read-out: GI50): 0.67 µM
C/C=C1\NC(=O)[C@@H]2Cc3ccccc3CN2C(=O)[C@@H](C(C)C)NC(=O)[C@@H]([C@H](C)CC)NC(=O)[C@H](NC(=O)[C@H](NC(=O)[C@H](CCCN)NC(=O)[C@H]2CCCN2C(=O)[C@H](NC(=O)[C@@H](NC(=O)[C@@H](NC(=O)[C@H](NC(=O)CC[C@@H](C)CC)C(C)C)[C@@H](C)O)C(C)C)C(C)C)[C@H](C)CC)[C@H](C)OC(=O)[C@H](C(C)C)NC1=O | 2.01 |  | 1.19 | 0.726 | 2.82 | 2.91 | 3.03 | 4.16 | 1.93 | 0.718 | 1.25 | 1.82 | 1.2 | 1.75 | 0.572 | 0.296 | 1.14 | 1.62 | 2.09 | 7.45 | GI50 (K562): 4.89 µM; TGI (K562): 4.26 µM; CC50 (K562): 2.68 µM; TGI (DU-145): 3.83 µM; TGI (A549): 1.44 µM; TGI (SK-BR-3): 1.9 µM; GI50 (SK-BR-3): 2.3 µM; TGI (SK-MEL-28): 1.93 µM
C/C=C1\NC(=O)[C@H](Cc2ccc([N+](=O)[O-])cc2)NC(=O)[C@@H](C(C)C)NC(=O)[C@@H]([C@H](C)CC)NC(=O)[C@H](NC(=O)[C@H](NC(=O)[C@H](CCCN)NC(=O)[C@H]2CCCN2C(=O)[C@H](NC(=O)[C@@H](NC(=O)[C@@H](NC(=O)[C@H](NC(=O)CC[C@@H](C)CC)C(C)C)[C@@H](C)O)C(C)C)C(C)C)[C@H](C)CC)[C@H](C)OC(=O)[C@H](C(C)C)NC1=O | 1.58 | 0.569 | 0.783 | 0.409 | 0.317 | 0.314 | 0.311 | 0.261 | 0.561 | 0.0904 | 0.141 | 0.209 | 0.891 | 0.562 | 0.636 | 0.451 | 0.185 | 0.188 | 0.436 | 0.197 | GI50 (PANC-1): 1.29 µM; TGI (PANC-1): 1.43 µM; GI50 (LNCaP): 0.482 µM; TGI (LNCaP): 0.511 µM; CC50 (LNCaP): 0.669 µM; TGI [1]: 0.7 µM; GI50 (HT-29): 0.419 µM; TGI (HT-29): 0.411 µM; TGI (DU-145): 3.64 µM; GI50 (A549): 0.724 µM; GI50 [4]: 0.811 µM; GI50 ([4]; read-out: GI50): 1.05 µM; TGI (SK-BR-3): 0.406 µM; GI50 (SK-BR-3): 0.366 µM; GI50 (SK-MEL-28): 0.235 µM; GI50 [5]: 0.417 µM; GI50 ([5]; read-out: GI50): 0.682 µM
C/C=C1\NC(=O)[C@H](Cc2ccc(F)cc2)NC(=O)[C@@H](C(C)C)NC(=O)[C@@H]([C@H](C)CC)NC(=O)[C@H](NC(=O)[C@H](NC(=O)[C@H](CCCN)NC(=O)[C@H]2CCCN2C(=O)[C@H](NC(=O)[C@@H](NC(=O)[C@@H](NC(=O)[C@H](NC(=O)CC[C@@H](C)CC)C(C)C)[C@@H](C)O)C(C)C)C(C)C)[C@H](C)CC)[C@H](C)OC(=O)[C@H](C(C)C)NC1=O | 1.58 | 0.737 | 0.837 | 0.479 | 0.393 | 0.361 | 0.33 | 0.891 | 0.893 | 0.413 | 0.46 | 0.512 | 1.04 | 1.01 | 0.649 | 0.389 | 2.82 | 0.699 | 0.953 | 0.381 | GI50 (PANC-1): 1.46 µM; TGI (PANC-1): 1.53 µM; GI50 (LNCaP): 0.514 µM; TGI (LNCaP): 0.62 µM; CC50 (LNCaP): 0.747 µM; TGI [1]: 0.786 µM; GI50 (HT-29): 0.452 µM; TGI (HT-29): 0.462 µM; GI50 (DU-145): 0.893 µM; TGI (A549): 1.03 µM; GI50 [4]: 0.791 µM; GI50 ([4]; read-out: GI50): 0.971 µM; TGI (SK-BR-3): 0.448 µM; GI50 (SK-BR-3): 0.519 µM; GI50 (SK-MEL-28): 0.819 µM; GI50 [5]: 0.558 µM; GI50 ([5]; read-out: GI50): 0.812 µM
C/C=C1\NC(=O)[C@H](Cc2ccc(O)cc2)NC(=O)[C@@H](C(C)C)NC(=O)[C@@H]([C@H](C)CC)NC(=O)[C@H](NC(=O)[C@H](NC(=O)[C@H](CCCN)NC(=O)[C@H]2CCCN2C(=O)[C@H](NC(=O)[C@@H](NC(=O)[C@@H](NC(=O)[C@H](NC(=O)CC[C@@H](C)CC)C(C)C)[C@@H](C)O)C(C)C)C(C)C)[C@H](C)CC)[C@H](C)OC(=O)[C@H](C(C)C)NC1=O | 2.02 |  | 1.98 | 0.748 | 1.83 | 2.31 | 2.69 |  | 1.93 | 1.03 | 1.72 | 2.17 | 1.84 |  | 1 | 0.184 | 2.1 | 2.37 | 2.1 | 0.97 | GI50 (K562): 4.92 µM; TGI (K562): 4.3 µM; CC50 (K562): 2.7 µM; GI50 (HeLa): 3.62 µM; TGI (HeLa): 4.34 µM; TGI (SK-MEL-28): 3.82 µM
